Experimental data: ChEMBL document CHEMBL1158454, “Discovery of a potent and orally active hedgehog pathway antagonist (IPI-926)” (J Med Chem, 2009)
pEC50: −log10 of the molar value. Calls of active or inactive are those of the source.

Experiments:
[1] = Inhibition of HedgeHog pathway in mouse C3H10T1/2 cells assessed as inhibition of 20-(S)-hydroxysterol/22-(S)-hydroxysterol-induced osteoblastic differentiation after 72 hrs by alkaline phosphatase assay; conditions: C3H 10T1/2, 72 h
in vitro = conditions: human
Mus musculus [2] = test: Antitumor activity against Ptc+/- Hic+/- mouse B837Tx cells allografted in NOD/SCID mouse assessed as tumor-free interval on 21 days post treatment at 25 mg/kg, po administered daily for 21 days; assay type: functional, organism-based; parameters: dose 25 mg/kg
[3] = Elimination half life in Beagle dog at 1 mg/kg, iv; assay type: ADME, organism-based, Canis lupus familiaris; parameters: dose 1 mg/kg, route intravenous; conditions: in vivo, read-out: beta t1/2 (converted)
Procedure, shortened: (§1)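 Plasma sampled at 0.083-24 h (T_last 24 h), protein-precipitated with acetonitrile containing jervine internal standard, and quantified by LC/MS/MS. Parameters taken from the concentration-time profile.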

Mus musculus [4] = test: Antitumor activity against Ptc+/- Hic+/- mouse B837Tx cells allografted in NOD/SCID mouse assessed as effect on recurrence rate on post treatment at 25 mg/kg, po administered daily for 21 days; assay type: functional, organism-based; parameters: dose 25 mg/kg
[5] = Oral bioavailability in Sprague-Dawley rat at 5 mg/kg; assay type: ADME, organism-based; conditions: in vivo
[6] = Plasma clearance in Beagle dog at 1 mg/kg, iv; assay type: ADME, organism-based, Canis lupus familiaris; parameters: dose 1 mg/kg, route intravenous
Procedure, shortened: as §1

[7] = Elimination half life in cynomolgus monkey at 1 mg/kg, iv; assay type: ADME, organism-based, Macaca fascicularis; parameters: dose 1 mg/kg, route intravenous; conditions: in vivo, read-out: beta t1/2 (converted)
Procedure, shortened: as §1

[8] = Plasma clearance in CD1 mouse at 1 mg/kg, iv; assay type: ADME, organism-based; parameters: dose 1 mg/kg, route intravenous
Procedure, shortened: as §1

[9] = Volume of distribution in Beagle dog at 1 mg/kg, iv; assay type: ADME, organism-based, Canis lupus familiaris; parameters: dose 1 mg/kg, route intravenous; conditions: in vivo
Procedure, shortened: as §1

[10] = Volume of distribution in Sprague-Dawley rat at 1 mg/kg, iv; assay type: ADME, organism-based; parameters: dose 1 mg/kg, route intravenous; conditions: in vivo
Procedure, shortened: as §1

[11] = Oral bioavailability in cynomolgus monkey at 4 mg/kg; assay type: ADME, organism-based, Macaca fascicularis; conditions: in vivo
[12] = Oral bioavailability in CD1 mouse at 5 mg/kg; assay type: ADME, organism-based; conditions: in vivo
[13] = Plasma clearance in Sprague-Dawley rat at 1 mg/kg, iv; assay type: ADME, organism-based; parameters: dose 1 mg/kg, route intravenous
Procedure, shortened: as §1

[14] = Toxicity in po dosed Ptc+/- Hic+/- mouse B837Tx cells allografted NOD/SCID mouse assessed as maximum tolerated dose after 5 days; assay type: organism-based; conditions: in vivo
Procedure, shortened: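 Tumor-bearing immunocompromised mice received repeat oral dosing for 5 days. MTD was defined as the dose tolerated by all animals (N = 3).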

[15] = Volume of distribution in CD1 mouse at 1 mg/kg, iv; assay type: ADME, organism-based; parameters: dose 1 mg/kg, route intravenous; conditions: in vivo
Procedure, shortened: as §1

[16] = Elimination half life in Sprague-Dawley rat at 1 mg/kg, iv; assay type: ADME, organism-based; parameters: dose 1 mg/kg, route intravenous; conditions: in vivo, read-out: beta t1/2 (converted)
Procedure, shortened: as §1

[17] = Oral bioavailability in Beagle dog at 4 mg/kg; assay type: ADME, organism-based, Canis lupus familiaris; conditions: in vivo
[18] = Volume of distribution in cynomolgus monkey at 1 mg/kg, iv; assay type: ADME, organism-based, Macaca fascicularis; parameters: dose 1 mg/kg, route intravenous; conditions: in vivo
Procedure, shortened: as §1

[19] = Elimination half life in CD1 mouse at 1 mg/kg, iv; assay type: ADME, organism-based; parameters: dose 1 mg/kg, route intravenous; conditions: in vivo, read-out: beta t1/2 (converted)
Procedure, shortened: as §1

[20] = Plasma clearance in cynomolgus monkey at 1 mg/kg, iv; assay type: ADME, organism-based, Macaca fascicularis; parameters: dose 1 mg/kg, route intravenous
Procedure, shortened: as §1

Mus musculus [21] = test: Antitumor activity against Ptc+/- Hic+/- mouse B837Tx cells allografted in NOD/SCID mouse assessed as median time to unmeasurable tumor volume at 25 mg/kg, po administered daily for 21 days; assay type: functional, organism-based; parameters: dose 25 mg/kg

CC1=C2C[C@H]3[C@@H](CC[C@@H]4C[C@@H](N)CC[C@@]43C)[C@@H]2CC[C@@]2(C1)O[C@@H]1C[C@H](C)CN[C@H]1[C@H]2C
pEC50 [1]: < 6.00

CC(=O)N[C@H]1CC[C@@]2(C)[C@H](CC[C@H]3[C@@H]4CC[C@@]5(CC(C)=C4C[C@@H]32)O[C@@H]2C[C@H](C)CN[C@H]2[C@H]5C)C1
half-life at 0.5 µM (in vitro; microsomes): 1 h
pEC50 [1]: 6.52

CC1=C2C[C@H]3[C@@H](CC[C@@H]4C[C@@H](n5ccnn5)CC[C@@]43C)[C@@H]2CC[C@@]2(C1)O[C@@H]1C[C@H](C)CN[C@H]1[C@H]2C
half-life at 0.5 µM (in vitro; liver microsomes): 1.17 h
pEC50 [1]: 6.89

CC1=C2C[C@H]3[C@@H](CC[C@@H]4C[C@H](n5ccnn5)CC[C@@]43C)[C@@H]2CC[C@@]2(C1)O[C@@H]1C[C@H](C)CN[C@H]1[C@H]2C
half-life at 0.5 µM (in vitro; liver microsomes): 0.667 h
pEC50 [1]: 7.62

CO[C@H]1CC[C@@]2(C)[C@H](CC[C@H]3[C@@H]4CC[C@@]5(CC(C)=C4C[C@@H]32)O[C@@H]2C[C@H](C)CN[C@H]2[C@H]5C)C1
half-life at 0.5 µM (in vitro; microsomes): > 3.33 h
pEC50 [1]: 6.31

CC1=C2C[C@H]3[C@@H](CC[C@@H]4C[C@H](O)CC[C@@]43C)[C@@H]2CC[C@@]2(C1)O[C@@H]1C[C@H](C)CN[C@H]1[C@H]2C
half-life at 0.5 µM (in vitro; liver microsomes): 0.667 h
pEC50 [1]: 8.05

CC1=C2C[C@H]3[C@@H](CC[C@@H]4Cc5nc(C)sc5C[C@@]43C)[C@@H]2CC[C@@]2(C1)O[C@@H]1C[C@H](C)CN[C@H]1[C@H]2C
half-life at 0.5 µM (in vitro; liver microsomes): 1.67 h
pEC50 [1]: 6.57

CC1=C2C[C@H]3[C@@H](CCC4=CC(=O)CC[C@@]43C)[C@@H]2CC[C@@]2(C1)O[C@@H]1C[C@H](C)CN[C@H]1[C@H]2C
half-life at 0.5 µM (in vitro; microsomes): 1.25 h
Activity (Mus musculus [2]): inactive
half-life [3]: 2.2 h
Activity (Mus musculus [4]): inactive
bioavailability [5]: 13%
clearance [6]: 78.3 mL/min/kg
half-life [7]: 2.4 h
clearance [8]: 60 mL/min/kg
Vd [9]: 13.9 L/kg
Vd [10]: 28 L/kg
pEC50 [1]: 6.52
bioavailability [11]: 69%
bioavailability [12]: 79%
clearance [13]: 207 mL/min/kg
MTD at 120 h [14]: 25 mg/kg
Vd [15]: 18 L/kg
half-life [16]: 1.7 h
bioavailability [17]: 7%
Vd [18]: 21.3 L/kg
half-life [19]: 3.5 h
clearance [20]: 103 mL/min/kg
Activity (Mus musculus [21]): inactive

CC1=C2C[C@H]3[C@@H](CC[C@@H]4CN(C)C(=O)CC[C@@]43C)[C@@H]2CC[C@@]2(C1)O[C@@H]1C[C@H](C)CN[C@H]1[C@H]2C
half-life at 0.5 µM (in vitro; microsomes): 0.767 h
pEC50 [1]: 7.40

CC1=C2C[C@H]3[C@@H](CC[C@@H]4Cc5nn(C)cc5C[C@@]43C)[C@@H]2CC[C@@]2(C1)O[C@@H]1C[C@H](C)CN[C@H]1[C@H]2C
half-life at 0.5 µM (in vitro; liver microsomes): 0.583 h
pEC50 [1]: 7.27

CC1=C2C[C@H]3[C@@H](CC[C@@H]4Cc5nn(S(=O)(=O)c6ccc(C)cc6)cc5C[C@@]43C)[C@@H]2CC[C@@]2(C1)O[C@@H]1C[C@H](C)CN[C@H]1[C@H]2C
half-life at 0.5 µM (in vitro; liver microsomes): 1.08 h
pEC50 [1]: 6.05

CC1=C2C[C@H]3[C@@H](CC[C@@H]4C[C@@H](NS(C)(=O)=O)CC[C@@]43C)[C@@H]2CC[C@@]2(C1)O[C@@H]1C[C@H](C)CN[C@H]1[C@H]2C
half-life at 0.5 µM (in vitro; microsomes): 0.5 h
pEC50 [1]: 7.05

CC1=C2C[C@H]3[C@@H](CC[C@@H]4C/C(=N/O)CC[C@@]43C)[C@@H]2CC[C@@]2(C1)O[C@@H]1C[C@H](C)CN[C@H]1[C@H]2C
half-life at 0.5 µM (in vitro; microsomes): 0.75 h
pEC50 [1]: 7.82

CC1=C2C[C@H]3[C@@H](CC[C@@H]4Cc5nonc5C[C@@]43C)[C@@H]2CC[C@@]2(C1)O[C@@H]1C[C@H](C)CN[C@H]1[C@H]2C
half-life at 0.5 µM (in vitro; liver microsomes): 0.133 h
pEC50 [1]: 6.64

CO/N=C1\CC[C@@]2(C)[C@H](CC[C@H]3[C@@H]4CC[C@@]5(CC(C)=C4C[C@@H]32)O[C@@H]2C[C@H](C)CN[C@H]2[C@H]5C)C1
half-life at 0.5 µM (in vitro; liver microsomes): 0.917 h
pEC50 [1]: 6.80

CC1=C2C[C@H]3[C@@H](CC[C@@H]4Cc5nn(S(C)(=O)=O)cc5C[C@@]43C)[C@@H]2CC[C@@]2(C1)O[C@@H]1C[C@H](C)CN[C@H]1[C@H]2C
half-life at 0.5 µM (in vitro; liver microsomes): 3 h
pEC50 [1]: 6.85

CC(=O)N[C@@H]1CC[C@@]2(C)[C@H](CC[C@H]3[C@@H]4CC[C@@]5(CC(C)=C4C[C@@H]32)O[C@@H]2C[C@H](C)CN[C@H]2[C@H]5C)C1
half-life at 0.5 µM (in vitro; microsomes): 1.08 h
pEC50 [1]: 7.77

CC1=C2C[C@H]3[C@@H](CC[C@H]4CC(=O)CC[C@@]43C)[C@@H]2CC[C@@]2(C1)O[C@@H]1C[C@H](C)CN[C@H]1[C@H]2C
half-life at 0.5 µM (in vitro; microsomes): 1.25 h
pEC50 [1]: 6.40

CO[C@@H]1CC[C@@]2(C)[C@H](CC[C@H]3[C@@H]4CC[C@@]5(CC(C)=C4C[C@@H]32)O[C@@H]2C[C@H](C)CN[C@H]2[C@H]5C)C1
half-life at 0.5 µM (in vitro; microsomes): 0.333 h
pEC50 [1]: 6.74

CC1=C2C[C@H]3[C@@H](CC[C@@H]4C[C@@H](O)CC[C@@]43C)[C@@H]2CC[C@@]2(C1)O[C@@H]1C[C@H](C)CN[C@H]1[C@H]2C
half-life at 0.5 µM (in vitro; liver microsomes): 0.333 h
pEC50 [1]: 7.64

CC1=C2C[C@H]3[C@@H](CC[C@@H]4CCCC[C@@]43C)[C@@H]2CC[C@@]2(C1)O[C@@H]1C[C@H](C)CN[C@H]1[C@H]2C
pEC50 [1]: 6.12

CC1=C2C[C@H]3[C@@H](CC[C@@H]4CC(=O)CC[C@@]43C)[C@@H]2CC[C@@]2(C1)O[C@@H]1C[C@H](C)CN[C@H]1[C@H]2C
half-life at 0.5 µM (in vitro; microsomes): 1.17 h
pEC50 [1]: 7.89

CC1=C2C[C@H]3[C@@H](CC[C@@H]4c5c[nH]nc5CC[C@@]43C)[C@@H]2CC[C@@]2(C1)O[C@@H]1C[C@H](C)CN[C@H]1[C@H]2C
half-life at 0.5 µM (in vitro; microsomes): 0.45 h
pEC50 [1]: 6.66

CC1=C2C[C@H]3[C@@H](CC[C@@H]4C[C@H](N)CC[C@@]43C)[C@@H]2CC[C@@]2(C1)O[C@@H]1C[C@H](C)CN[C@H]1[C@H]2C
pEC50 [1]: < 6.00

CC1=C2C[C@H]3[C@@H](CC[C@@H]4Cc5[nH][nH]c(=O)c5C[C@@]43C)[C@@H]2CC[C@@]2(C1)O[C@@H]1C[C@H](C)CN[C@H]1[C@H]2C
half-life at 0.5 µM (in vitro; liver microsomes): 1.67 h
pEC50 [1]: 6.77

CC1=C2C[C@H]3[C@@H](CC[C@@H]4Cc5n[nH]c(C(F)(F)F)c5C[C@@]43C)[C@@H]2CC[C@@]2(C1)O[C@@H]1C[C@H](C)CN[C@H]1[C@H]2C
half-life at 0.5 µM (in vitro; liver microsomes): 3.33 h
pEC50 [1]: 6.77

CC1=C2C[C@H]3[C@@H](CC[C@@H]4Cc5nocc5C[C@@]43C)[C@@H]2CC[C@@]2(C1)O[C@@H]1C[C@H](C)CN[C@H]1[C@H]2C
half-life at 0.5 µM (in vitro; microsomes): 0.133 h
pEC50 [1]: 7.21
